In ChEMBL document CHEMBL4257452, “A mini-library system to investigate non-essential residues of lipid-phosphatidylserine (PS) binding peptide-peptoid hybrid PPS1” (Medchemcomm, 2017):
Activity calls are given as the source filed them. The rule behind the calls is not given here. Starred links: 1 amine or outer side, 2 acyl side, 3 side chain; linkers in the order of their positions; H or OH if unused. Positions of bridges follow the written chain, without caps; N, C: chain ends. Non-standard residues stand in square brackets, D forms with d. Residues, ends and D or L forms follow the SMILES beside them. Chains are numbered I, II in the order given. Gly(N-piperonyl) = O=C(O)CNCc1ccc2c(c1)OCO2; Gly(Nα-4-Cl-benzyl) = O=C(O)CNCc1ccc(Cl)cc1; X5 = O=C(CN(c1ccc2c(c1)OCCO2)[*:1])[*:2]; N(4-MeOBn)Gly = COc1ccc(CNCC(=O)O)cc1; N((CH2)3OiPr)Gly = CC(C)OCCCNCC(=O)O; N(CH2CH2NHAc)Gly = CC(=O)NCCNCC(=O)O; X3 = CC(c1ccccc1)N(CC(=O)[*:2])[*:1]; X9 = O=C(CN(CCOc1ccccc1)[*:1])[*:2]; Nrpe = C[C@@H](NCC(=O)O)c1ccccc1; X10 = CCC(C)CN(CC(=O)[*:2])[*:1]; NAllylGly = C=CCNCC(=O)O; Nlys = NCCCCNCC(=O)O; Nme = COCCNCC(=O)O

How the values were obtained:
[1] = test system: HCC4017; assay: Cytotoxicity against human HCC4017 cells assessed as reduction in cell viability after 24 hrs by MTS assay; assay type: functional, cell-based; conditions: HCC4017, 24 h
How it was run: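 HCC4017 lung cancer cells (RPMI, 5% FBS) were seeded at 10 000 cells/well in triplicate and adhered overnight. Purified compounds were given as a concentration gradient for 24 h. MTS reagent was added for 2 h and absorbance read at 490 nm. IC50 was taken from the viability curves.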

[2] = test system: HCC4017; assay: Cytotoxicity against human HCC4017 cells assessed as reduction in cell viability at 20 uM after 24 hrs by MTS assay; assay type: functional, cell-based
How it was run: (§1)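 HCC4017 cells (RPMI, 5% FBS) and HBEC-3KT normal lung cells (KSFM with recombinant human EGF and bovine pituitary extract) were plated at 10 000 cells/well in triplicate and left to adhere overnight. They were exposed to 1 or 20 μM compound for 24 h. MTS reagent was then added for 2 h and absorbance read at 490 nm. Viability is % of untreated control wells.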

[3] = Cytotoxicity against human HBEC3-KT cells assessed as reduction in cell viability at 20 uM after 24 hrs by MTS assay; assay type: cell-based; how it was run: as §1
[4] = Cytotoxicity against human HBEC3-KT cells assessed as reduction in cell viability at 1 uM after 24 hrs by MTS assay; assay type: cell-based; how it was run: as §1
[5] = test system: HCC4017; assay: Cytotoxicity against human HCC4017 cells assessed as reduction in cell viability up to 100 uM after 24 hrs by calcein-AM dye based fluorescence assay; assay type: functional; conditions: in the assay text read “up to 50 uM” for “up to 100 uM”
How it was run: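 HCC4017 cells were seeded at 10 000 cells/well in triplicate, adhered overnight, and treated with a graded series of compounds for 24 h. Medium was replaced with PBS containing calcein AM (1 mM as printed) for 15 min at room temperature. Fluorescence emission was read at 520 nm.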

[6] = test system: HCC4017; assay: Cytotoxicity against human HCC4017 cells assessed as reduction in cell viability at 1 uM after 24 hrs by MTS assay; assay type: functional, cell-based; how it was run: as §1

COc1ccc(CN(CC(=O)NC(C(=O)NC(CCCCN)C(=O)NC(CCCCN)C(=O)NC(CCSC)C(=O)NCCCCC(NC(=O)C(CCSC)NC(=O)C(CCCCN)NC(=O)C(CCCCN)NC(=O)C(NC(=O)CN(Cc2ccc(OC)cc2)C(=O)CN(C(=O)CN(Cc2ccc3c(c2)OCO3)C(=O)CNC(C)c2ccccc2)C(C)c2ccccc2)C(C)O)C(N)=O)C(C)O)C(=O)CN(C(=O)CN(Cc2ccc3c(c2)OCO3)C(=O)CNC(C)c2ccccc2)C(C)c2ccccc2)cc1 (configuration not stated) (I: H-[X3][Gly(N-piperonyl)][X3][N(4-MeOBn)Gly]TKKMK-NH2 / II: H-[X3][Gly(N-piperonyl)][X3][N(4-MeOBn)Gly]TKKM; amide I:9-II:C; configuration not given here)
IC50 [1]: 14 µM | Activity [2]: Active

COc1ccc(CN(CC(=O)N(CCCOC(C)C)CC(=O)NC(CCCCN)C(=O)NC(CCCCN)C(=O)NC(CCSC)C(=O)NCCCCC(NC(=O)C(CCSC)NC(=O)C(CCCCN)NC(=O)C(CCCCN)NC(=O)CN(CCCOC(C)C)C(=O)CN(Cc2ccc(OC)cc2)C(=O)CN(C(=O)CN(Cc2ccc3c(c2)OCO3)C(=O)CNC(C)c2ccccc2)C(C)c2ccccc2)C(N)=O)C(=O)CN(C(=O)CN(Cc2ccc3c(c2)OCO3)C(=O)CNC(C)c2ccccc2)C(C)c2ccccc2)cc1 (configuration not stated) (I: H-[X3][Gly(N-piperonyl)][X3][N(4-MeOBn)Gly][N((CH2)3OiPr)Gly]KKMK-NH2 / II: H-[X3][Gly(N-piperonyl)][X3][N(4-MeOBn)Gly][N((CH2)3OiPr)Gly]KKM; amide I:9-II:C; configuration not given here)
Activity [3]: Non-Toxic | Activity [4]: Non-Toxic | IC50 [1]: 7 to 10 µM | Activity [5]: Active | Activity [2]: Active | Activity [6]: inactive

C=CCNCC(=O)N(CCOC)CC(=O)N(CC=C)CC(=O)N(CCOC)CC(=O)N(CC=C)CC(=O)NCC(=O)NC(CCCCN)C(=O)NC(CCSC)C(=O)NCCCCC(NC(=O)C(CCSC)NC(=O)C(CCCCN)NC(=O)CNC(=O)CN(CC=C)C(=O)CN(CCOC)C(=O)CN(CC=C)C(=O)CN(CCOC)C(=O)CNCC=C)C(N)=O (configuration not stated) (I: H-[NAllylGly][Nme][NAllylGly][Nme][NAllylGly]GKMK-NH2 / II: H-[NAllylGly][Nme][NAllylGly][Nme][NAllylGly]GKM; amide I:9-II:C; configuration not given here)
Activity [3]: Non-Toxic | Activity [4]: Non-Toxic | Activity [5]: inactive | Activity [6]: inactive

COc1ccc(CN(CC(=O)NC(Cc2ccccc2)C(=O)NC(CCCCN)C(=O)NC(CCCCN)C(=O)NC(CCSC)C(=O)NCCCCC(NC(=O)C(CCSC)NC(=O)C(CCCCN)NC(=O)C(CCCCN)NC(=O)C(Cc2ccccc2)NC(=O)CN(Cc2ccc(OC)cc2)C(=O)CN(C(=O)CN(Cc2ccc3c(c2)OCO3)C(=O)CNC(C)c2ccccc2)C(C)c2ccccc2)C(N)=O)C(=O)CN(C(=O)CN(Cc2ccc3c(c2)OCO3)C(=O)CNC(C)c2ccccc2)C(C)c2ccccc2)cc1 (configuration not stated) (I: H-[X3][Gly(N-piperonyl)][X3][N(4-MeOBn)Gly]FKKMK-NH2 / II: H-[X3][Gly(N-piperonyl)][X3][N(4-MeOBn)Gly]FKKM; amide I:9-II:C; configuration not given here)
Activity [3]: Non-Toxic | Activity [4]: Non-Toxic | IC50 [1]: 7 to 10 µM | Activity [2]: Active | Activity [6]: inactive

COc1ccc(CN(CC(=O)N(CCCCN)CC(=O)NC(CCCCN)C(=O)NC(CCCCN)C(=O)NCCCCC(NC(=O)C(CCCCN)NC(=O)C(CCCCN)NC(=O)CN(CCCCN)C(=O)CN(Cc2ccc(OC)cc2)C(=O)CN(C(=O)CN(Cc2ccc3c(c2)OCO3)C(=O)CNC(C)c2ccccc2)C(C)c2ccccc2)C(N)=O)C(=O)CN(C(=O)CN(Cc2ccc3c(c2)OCO3)C(=O)CNC(C)c2ccccc2)C(C)c2ccccc2)cc1 (configuration not stated) (I: H-[X3][Gly(N-piperonyl)][X3][N(4-MeOBn)Gly][Nlys]KKK-NH2 / II: H-[X3][Gly(N-piperonyl)][X3][N(4-MeOBn)Gly][Nlys]KK; amide I:8-II:C; configuration not given here)
Activity [5]: Active | Activity [2]: Active

COc1ccc(CN(CC(=O)N(CC(=O)N[C@@H](CCCCN)C(=O)N[C@H](CCCCN)C(=O)N[C@@H](CCSC)C(=O)NCCCC[C@H](NC(=O)[C@H](CCSC)NC(=O)[C@@H](CCCCN)NC(=O)[C@H](CCCCN)NC(=O)CN(C(=O)CN(Cc2ccc(OC)cc2)C(=O)CN(C(=O)CN(Cc2ccc3c(c2)OCO3)C(=O)CN[C@H](C)c2ccccc2)[C@H](C)c2ccccc2)c2ccc3c(c2)OCCO3)C(N)=O)c2ccc3c(c2)OCCO3)C(=O)CN(C(=O)CN(Cc2ccc3c(c2)OCO3)C(=O)CN[C@H](C)c2ccccc2)[C@H](C)c2ccccc2)cc1 (I: H-[Nrpe][Gly(N-piperonyl)][Nrpe][N(4-MeOBn)Gly][X5]K[dK]MK-NH2 / II: H-[Nrpe][Gly(N-piperonyl)][Nrpe][N(4-MeOBn)Gly][X5]K[dK]M; amide I:9-II:C)
Activity [3]: Non-Toxic | Activity [4]: Non-Toxic | Activity [2]: Active | Activity [6]: inactive

COc1ccc(CN(CC(=O)N(CCNC(C)=O)CC(=O)NC(CCCCN)C(=O)NC(CCCCN)C(=O)NC(CCSC)C(=O)NCCCCC(NC(=O)C(CCSC)NC(=O)C(CCCCN)NC(=O)C(CCCCN)NC(=O)CN(CCNC(C)=O)C(=O)CN(Cc2ccc(OC)cc2)C(=O)CN(C(=O)CN(Cc2ccc3c(c2)OCO3)C(=O)CNC(C)c2ccccc2)C(C)c2ccccc2)C(N)=O)C(=O)CN(C(=O)CN(Cc2ccc3c(c2)OCO3)C(=O)CNC(C)c2ccccc2)C(C)c2ccccc2)cc1 (configuration not stated) (I: H-[X3][Gly(N-piperonyl)][X3][N(4-MeOBn)Gly][N(CH2CH2NHAc)Gly]KKMK-NH2 / II: H-[X3][Gly(N-piperonyl)][X3][N(4-MeOBn)Gly][N(CH2CH2NHAc)Gly]KKM; amide I:9-II:C; configuration not given here)
Activity [2]: Active

COc1ccc(CN(CC(=O)N(CCCCN)CC(=O)N[C@@H](CCCCN)C(=O)N[C@H](CCCCN)C(=O)N[C@@H](CCSC)C(=O)NCCCC[C@H](NC(=O)[C@H](CCSC)NC(=O)[C@@H](CCCCN)NC(=O)[C@H](CCCCN)NC(=O)CN(CCCCN)C(=O)CN(Cc2ccc(OC)cc2)C(=O)CN(C(=O)CN(Cc2ccc3c(c2)OCO3)C(=O)CN[C@H](C)c2ccccc2)[C@H](C)c2ccccc2)C(N)=O)C(=O)CN(C(=O)CN(Cc2ccc3c(c2)OCO3)C(=O)CN[C@H](C)c2ccccc2)[C@H](C)c2ccccc2)cc1 (I: H-[Nrpe][Gly(N-piperonyl)][Nrpe][N(4-MeOBn)Gly][Nlys]K[dK]MK-NH2 / II: H-[Nrpe][Gly(N-piperonyl)][Nrpe][N(4-MeOBn)Gly][Nlys]K[dK]M; amide I:9-II:C)
Activity [3]: Non-Toxic | Activity [4]: Non-Toxic | Activity [5]: Active | Activity [2]: Active | Activity [6]: inactive

COc1ccc(CN(CC(=O)N(CCOc2ccccc2)CC(=O)NC(CCCCN)C(=O)NC(CCCCN)C(=O)NC(CCSC)C(=O)NCCCCC(NC(=O)C(CCSC)NC(=O)C(CCCCN)NC(=O)C(CCCCN)NC(=O)CN(CCOc2ccccc2)C(=O)CN(Cc2ccc(OC)cc2)C(=O)CN(C(=O)CN(Cc2ccc3c(c2)OCO3)C(=O)CNC(C)c2ccccc2)C(C)c2ccccc2)C(N)=O)C(=O)CN(C(=O)CN(Cc2ccc3c(c2)OCO3)C(=O)CNC(C)c2ccccc2)C(C)c2ccccc2)cc1 (configuration not stated) (I: H-[X3][Gly(N-piperonyl)][X3][N(4-MeOBn)Gly][X9]KKMK-NH2 / II: H-[X3][Gly(N-piperonyl)][X3][N(4-MeOBn)Gly][X9]KKM; amide I:9-II:C; configuration not given here)
Activity [2]: Active

CCC(C)CN(CC(=O)NC(CCCCN)C(=O)NC(CCCCN)C(=O)NC(CCSC)C(=O)NCCCCC(NC(=O)C(CCSC)NC(=O)C(CCCCN)NC(=O)C(CCCCN)NC(=O)CN(CC(C)CC)C(=O)CN(Cc1ccc(OC)cc1)C(=O)CN(C(=O)CN(Cc1ccc2c(c1)OCO2)C(=O)CNC(C)c1ccccc1)C(C)c1ccccc1)C(N)=O)C(=O)CN(Cc1ccc(OC)cc1)C(=O)CN(C(=O)CN(Cc1ccc2c(c1)OCO2)C(=O)CNC(C)c1ccccc1)C(C)c1ccccc1 (configuration not stated) (I: H-[X3][Gly(N-piperonyl)][X3][N(4-MeOBn)Gly][X10]KKMK-NH2 / II: H-[X3][Gly(N-piperonyl)][X3][N(4-MeOBn)Gly][X10]KKM; amide I:9-II:C; configuration not given here)
Activity [2]: Active

COc1ccc(CN(CC(=O)N(CC(=O)NC(CCCCN)C(=O)NC(CCCCN)C(=O)NC(CCSC)C(=O)NCCCCC(NC(=O)C(CCSC)NC(=O)C(CCCCN)NC(=O)C(CCCCN)NC(=O)CN(Cc2ccc(Cl)cc2)C(=O)CN(Cc2ccc(OC)cc2)C(=O)CN(C(=O)CN(Cc2ccc3c(c2)OCO3)C(=O)CNC(C)c2ccccc2)C(C)c2ccccc2)C(N)=O)Cc2ccc(Cl)cc2)C(=O)CN(C(=O)CN(Cc2ccc3c(c2)OCO3)C(=O)CNC(C)c2ccccc2)C(C)c2ccccc2)cc1 (configuration not stated) (I: H-[X3][Gly(N-piperonyl)][X3][N(4-MeOBn)Gly][Gly(Nα-4-Cl-benzyl)]KKMK-NH2 / II: H-[X3][Gly(N-piperonyl)][X3][N(4-MeOBn)Gly][Gly(Nα-4-Cl-benzyl)]KKM; amide I:9-II:C; configuration not given here)
Activity [2]: Active
